The source made the active and inactive calls.
Experiments:
Panc1005 [1] = test: Cytotoxicity against human Panc 10.05 cells assessed as reduction in tumor spheroid area after 72 hrs by Alamar Blue assay; type: functional, cell-based; conditions: Panc1005, 72 h
Outline: (§1)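 3D spheroids of patient-derived PDAC cells (tomato red) alone or with CAF19 cells, plus CAF cultures. Imaging read-outs: area is the μ2 of objects above a tomato red intensity threshold; intensity is summed red or green pixel fluorescence after background removal. n = 3–5.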

[2] = Selectivity ratio of IC50 for human CAF19 cells to IC50 for human Pa03C cells
Homo sapiens = species: Homo sapiens; test: Cytotoxicity against human D458 cells at 39 nM after 72 hrs by Presto Blue assay; type: functional, cell-based
Outline: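 D425 and D458 medulloblastoma cells in DMEM high glucose with 20% FBS, seeded at 1000 cells/well in medium with 1% FBS. Twofold dilutions from 20 μM down to 39 nM. Exposed 3 days at 37 °C. Presto Blue added about 4 h before fluorescence read (540–570 nm). IC50 from % viability versus log concentration.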

[3] = target: Signal transducer and activator of transcription 3 (Homo sapiens) (UniProt P40763); test: Inhibition of STAT3 phosphorylation at Y705 residue in human MDA-MB-231 cells up to 30 uM after 5 hrs by Western blot method; type: cell-based
Chain of Signal transducer and activator of transcription 3 (Homo sapiens) (P40763 whole entry): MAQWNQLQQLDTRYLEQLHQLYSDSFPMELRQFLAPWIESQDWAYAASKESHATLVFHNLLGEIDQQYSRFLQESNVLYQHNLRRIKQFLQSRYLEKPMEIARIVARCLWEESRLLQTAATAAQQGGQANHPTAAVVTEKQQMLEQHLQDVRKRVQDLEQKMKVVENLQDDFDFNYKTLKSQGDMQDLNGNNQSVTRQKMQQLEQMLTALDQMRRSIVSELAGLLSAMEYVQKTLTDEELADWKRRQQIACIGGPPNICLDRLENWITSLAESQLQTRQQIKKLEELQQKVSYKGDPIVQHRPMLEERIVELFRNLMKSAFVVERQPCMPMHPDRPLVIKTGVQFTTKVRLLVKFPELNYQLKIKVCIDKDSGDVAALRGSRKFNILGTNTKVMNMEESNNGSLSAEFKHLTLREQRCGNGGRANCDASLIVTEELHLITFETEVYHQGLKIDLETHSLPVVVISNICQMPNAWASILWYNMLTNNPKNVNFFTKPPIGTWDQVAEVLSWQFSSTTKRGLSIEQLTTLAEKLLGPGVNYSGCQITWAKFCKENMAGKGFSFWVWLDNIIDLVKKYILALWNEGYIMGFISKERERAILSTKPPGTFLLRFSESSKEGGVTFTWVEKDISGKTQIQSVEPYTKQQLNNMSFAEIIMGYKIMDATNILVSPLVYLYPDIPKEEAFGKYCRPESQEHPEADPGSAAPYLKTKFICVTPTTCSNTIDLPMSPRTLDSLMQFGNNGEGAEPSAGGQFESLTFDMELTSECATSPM
Outline: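 Run on 4–15% SDS-PAGE and transferred to PVDF. Primary antibodies 1:1000 overnight at 4 °C, HRP or fluorescent secondary 1:5000, ECL detection, β-actin loading control.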

[4] = Tmax in NSG mouse at 20 mg/kg, ip administered as single dose by HPLC-MS/MS analysis; type: ADME, organism-based; conditions: in vivo
Outline: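 NSG mice received a single 20 mg/kg IP injection in Cremophor EL/EtOH (1:1, 4% final volume)/sterile saline. Tail-vein blood was taken at 0.5, 1, 2, 4, 8 and 24 h, and compound was quantified in plasma (n = 2).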

[5] = Stability of the compound in DMSO at 10 mM after 16 hrs in presence of 100 fold excess reduced L-glutathione by 19F NMR analysis; type: physicochemical; conditions: 10000 µM
[6] = Drug uptake in NSG mouse serum at 20 mg/kg, ip administered as single dose and measured at 24 hrs by HPLC-MS/MS analysis; type: ADME, organism-based; conditions: read-out: Drug uptake
Outline: (§2)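 NSG mice given a single 20 mg/kg IP dose in Cremophor EL/EtOH (1:1, 4% final volume)/sterile saline. Tail-vein blood at 0.5, 1, 2, 4, 8 and 24 h, n = 2. Drug quantified in serum/plasma. Half-life and clearance calculated assuming 100% bioavailability.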

[7] = Selectivity ratio of IC50 for human CAF19 cells to IC50 for human Panc 10.05 cells
Panc1005 [8] = test: Cytotoxicity against human Panc 10.05 cells assessed as reduction in tumor spheroid intensity after 72 hrs in presence of human CAF19 cells by Alamar Blue assay; type: functional, cell-based; conditions: Panc1005, 72 h; outline: as §1
[9] = Drug uptake in NSG mouse serum at 20 mg/kg, ip administered as single dose and measured at 4 hrs by HPLC-MS/MS analysis; type: ADME, organism-based; conditions: read-out: Drug uptake; outline: as §2
Histone deacetylase 3 = Histone deacetylase 3 (Homo sapiens, UniProt O15379); test: Inhibition of recombinant human HDAC3 expressed in SF9 baculoviral system using FAM-labeled acetylated peptide as substrate by EMSA
Chain of Histone deacetylase 3 (O15379 whole entry): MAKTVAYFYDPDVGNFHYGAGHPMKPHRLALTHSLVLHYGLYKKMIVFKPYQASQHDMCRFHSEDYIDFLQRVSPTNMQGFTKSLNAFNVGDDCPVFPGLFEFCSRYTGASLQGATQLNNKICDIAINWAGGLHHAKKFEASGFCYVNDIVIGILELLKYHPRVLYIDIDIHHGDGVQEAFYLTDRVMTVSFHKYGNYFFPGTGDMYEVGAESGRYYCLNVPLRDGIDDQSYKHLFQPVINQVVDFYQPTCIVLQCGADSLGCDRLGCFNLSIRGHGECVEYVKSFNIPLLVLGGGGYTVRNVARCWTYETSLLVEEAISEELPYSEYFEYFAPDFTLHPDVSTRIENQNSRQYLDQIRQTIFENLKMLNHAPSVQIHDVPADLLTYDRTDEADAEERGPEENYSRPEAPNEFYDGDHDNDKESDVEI
Outline: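 Full-length recombinant human enzyme from an Sf9 baculovirus system, in 100 mM HEPES pH 7.5 with 25 mM KCl, 0.1% BSA, 0.01% Triton X-100 and 1% DMSO. Final enzyme was 0.5 nM for HDAC3, 60 nM for HDAC6 and 5.0 nM for HDAC8. FAM-acetylated peptide was 1 μM. The read-out was product/(substrate+product) by microfluidic mobility shift, with inhibition set against DMSO and no-enzyme controls (quadruplicate). Compounds were tested at 12 threefold-spaced concentrations, and IC50 came from a four-parameter sigmoid fit.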

[10] = Apparent permeability across basolateral to apical side in human Caco2 cells at 5 uM by LC-MS/MS analysis; type: ADME, cell-based; conditions: caco-2, 5 µM
Outline: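 Caco-2 monolayer permeability run in duplicate. Monolayer integrity checked by TEER and Lucifer Yellow fluorescence (ex 485/em 530 nm). Papp measured apical-to-basolateral and basolateral-to-apical by LC-ESI-MS/MS with internal standards. Digoxin, prazosin and propranolol as controls.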

[11] = Drug uptake in NSG mouse serum at 10 mg/kg, ip administered daily for 5 days by HPLC-MS/MS analysis; type: ADME, organism-based; conditions: read-out: Drug uptake
Outline: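 NSG mice dosed IP once daily for 5 days at 10 or 40 mg/kg, n = 6. Blood collected 5 h after the final injection for serum drug concentration, reported ± SD.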

Pa03C [12] = test: Cytotoxicity against human Pa03C cells assessed as reduction in tumor spheroid area after 72 hrs in presence of human CAF19 cells by Alamar Blue assay; type: functional, cell-based; outline: as §1
[13] = Drug uptake in NSG mouse serum at 20 mg/kg, ip administered as single dose and measured at 0.5 hrs by HPLC-MS/MS analysis; type: ADME, organism-based; conditions: read-out: Drug uptake; outline: as §2
[14] = target: Protein deacetylase HDAC6 (Homo sapiens) (UniProt Q9UBN7); test: Inhibition of recombinant human HDAC6 expressed in SF9 baculoviral system at 10 uM using FAM-labeled acetylated peptide as substrate by EMSA relative to control
Chain of Protein deacetylase HDAC6 (Homo sapiens) (Q9UBN7 whole entry): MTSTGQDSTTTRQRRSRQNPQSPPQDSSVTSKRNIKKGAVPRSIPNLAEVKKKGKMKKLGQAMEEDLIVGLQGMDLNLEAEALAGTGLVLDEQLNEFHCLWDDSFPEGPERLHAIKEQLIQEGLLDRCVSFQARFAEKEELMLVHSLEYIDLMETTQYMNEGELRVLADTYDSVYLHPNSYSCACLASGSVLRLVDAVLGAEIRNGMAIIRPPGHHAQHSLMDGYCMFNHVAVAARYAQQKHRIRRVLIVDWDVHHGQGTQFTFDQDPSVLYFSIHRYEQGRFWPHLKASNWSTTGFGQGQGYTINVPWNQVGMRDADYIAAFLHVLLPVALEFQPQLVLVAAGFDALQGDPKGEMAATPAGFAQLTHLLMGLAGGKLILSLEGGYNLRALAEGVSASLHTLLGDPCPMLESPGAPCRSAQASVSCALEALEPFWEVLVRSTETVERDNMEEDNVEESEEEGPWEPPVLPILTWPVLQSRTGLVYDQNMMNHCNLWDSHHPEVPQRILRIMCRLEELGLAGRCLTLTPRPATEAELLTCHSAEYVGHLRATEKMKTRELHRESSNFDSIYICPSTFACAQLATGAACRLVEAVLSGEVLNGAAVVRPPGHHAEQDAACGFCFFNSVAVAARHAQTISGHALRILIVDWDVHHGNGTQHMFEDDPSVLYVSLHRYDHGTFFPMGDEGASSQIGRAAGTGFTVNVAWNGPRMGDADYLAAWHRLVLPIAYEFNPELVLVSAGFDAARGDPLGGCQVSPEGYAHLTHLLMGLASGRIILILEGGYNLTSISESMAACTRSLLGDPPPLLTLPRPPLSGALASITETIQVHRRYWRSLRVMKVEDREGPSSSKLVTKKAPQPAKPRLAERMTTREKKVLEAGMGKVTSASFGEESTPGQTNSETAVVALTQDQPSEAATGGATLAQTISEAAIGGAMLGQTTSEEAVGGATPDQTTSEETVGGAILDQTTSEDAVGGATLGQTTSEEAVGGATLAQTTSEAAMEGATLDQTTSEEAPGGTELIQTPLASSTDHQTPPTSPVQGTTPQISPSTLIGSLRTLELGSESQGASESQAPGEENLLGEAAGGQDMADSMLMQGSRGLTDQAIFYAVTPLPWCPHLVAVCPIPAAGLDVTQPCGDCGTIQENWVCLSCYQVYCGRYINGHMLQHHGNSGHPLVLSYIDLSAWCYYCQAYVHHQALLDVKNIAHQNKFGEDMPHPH
Outline: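 Single-point screen at 10 μM compound, using full-length recombinant human enzyme expressed in Sf9 cells. Buffer was HEPES pH 7.5 with KCl, BSA and Triton X-100, and 1% DMSO. Final enzyme was 0.5 nM for HDAC3, 60 nM for HDAC6 and 5.0 nM for HDAC8, with 1 μM FAM-acetylated peptide. Percent inhibition was derived from the product sum ratio relative to DMSO-only (0%) and no-enzyme (100%) controls.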

[15] = target: Histone deacetylase 11 (Homo sapiens) (UniProt Q96DB2); test: Inhibition of recombinant human HDAC11 expressed in SF9 baculoviral system at 10 uM using FAM-labeled acetylated peptide as substrate by EMSA relative to control
Chain of Histone deacetylase 11 (Homo sapiens) (Q96DB2 whole entry): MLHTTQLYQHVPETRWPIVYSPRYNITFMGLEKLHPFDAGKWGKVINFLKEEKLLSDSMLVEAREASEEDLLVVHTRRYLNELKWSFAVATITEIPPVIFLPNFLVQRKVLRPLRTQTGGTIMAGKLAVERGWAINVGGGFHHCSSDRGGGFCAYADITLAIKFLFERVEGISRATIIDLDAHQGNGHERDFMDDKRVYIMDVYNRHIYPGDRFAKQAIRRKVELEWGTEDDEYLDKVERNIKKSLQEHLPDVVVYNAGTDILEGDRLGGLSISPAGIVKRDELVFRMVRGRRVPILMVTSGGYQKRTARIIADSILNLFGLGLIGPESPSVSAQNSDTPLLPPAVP
Outline: (§3)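 Full-length recombinant human HDACs from an Sf9 baculovirus system. Single-point screen at 10 μM by microfluidic mobility-shift assay with FAM-labeled acetylated peptide substrate. Buffer: 100 mM HEPES pH 7.5, 25 mM KCl, 0.1% BSA, 0.01% Triton X-100, 1% DMSO. % inhibition from product/(substrate + product) against no-inhibitor and no-enzyme controls.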

Pa03C [16] = test: Cytotoxicity against human Pa03C monolayer cells assessed as reduction in tumor spheroid intensity after 72 hrs by Alamar Blue assay; type: functional, cell-based
Outline: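 Monolayer proliferation of STR-authenticated, mycoplasma-checked patient-derived PDAC lines and mouse KPC cells. Plated at 2000 cells/well, treated 72 h, read by alamarBlue. At least triplicate, n = 3–5.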

[17] = target: Signal transducer and activator of transcription 3 (Homo sapiens) (UniProt P40763); test: Inhibition of STAT3 phosphorylation at S727 residue in human BTSC 147EF cells at 2 uM after 3 to 24 hrs by Western blot method; type: cell-based
Outline: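 BTSCs dissociated to single cells and treated with drug or DMSO. Lysed in RIPA buffer with protease inhibitors. 20 μg lysate run on SDS-PAGE and transferred to nitrocellulose. Blocked in 5% milk, primary antibody overnight at 4 °C, then HRP secondary for 1 h.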

[18] = target: Histone deacetylase 1 (Homo sapiens) (UniProt Q13547); test: Inhibition of recombinant human HDAC1 expressed in SF9 baculoviral system at 10 uM using FAM-labeled acetylated peptide as substrate by EMSA relative to control; outline: as §3
Chain of Histone deacetylase 1 (Homo sapiens) (Q13547 whole entry): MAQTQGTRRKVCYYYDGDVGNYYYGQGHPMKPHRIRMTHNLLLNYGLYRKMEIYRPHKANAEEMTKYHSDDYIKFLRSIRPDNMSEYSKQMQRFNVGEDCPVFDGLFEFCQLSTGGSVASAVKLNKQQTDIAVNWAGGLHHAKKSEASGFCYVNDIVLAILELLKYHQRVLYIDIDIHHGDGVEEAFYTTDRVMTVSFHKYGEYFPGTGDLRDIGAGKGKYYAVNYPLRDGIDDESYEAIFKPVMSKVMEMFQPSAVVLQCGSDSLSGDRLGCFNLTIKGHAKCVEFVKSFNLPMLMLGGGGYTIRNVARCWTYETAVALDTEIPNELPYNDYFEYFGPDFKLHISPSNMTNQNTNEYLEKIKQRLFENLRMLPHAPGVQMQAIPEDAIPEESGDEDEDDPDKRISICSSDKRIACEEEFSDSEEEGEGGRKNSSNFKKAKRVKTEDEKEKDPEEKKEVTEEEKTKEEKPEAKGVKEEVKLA

## CC(C)(C)c1ccc(CN(C(=O)CN(Cc2c(F)c(F)c(F)c(F)c2F)S(=O)(=O)c2ccc(F)cc2)c2ccc(C(=O)NO)cc2)cc1
Panc1005 [1]
  IC50: 970 nM
[2]
  Ratio IC50: 5 - 6
Homo sapiens
  Activity: Active
[3]
  inhibition: inactive
[4]
  Tmax: 30 min
[5]
  Stability: Stable
[6]
  concentration at 24 h: 265 ng/mL
[7]
  Ratio IC50: 5 - 6
Panc1005 [8]
  IC50: 500 nM
[9]
  concentration at 4 h: 3660 ng/mL
Histone deacetylase 3
  IC50: 654 nM
[10]
  Papp: 1.02 ×10⁻⁶ cm/s
[11]
  concentration at 120 h: 470 nM
Pa03C [12]
  IC50: 1410 nM
[13]
  concentration at 0.5 h: 7450 ng/mL
[14]
  inhibition: 98%
[15]
  inhibition: 97%
Pa03C [16]
  IC50: 3400 nM
[17]
  inhibition: inactive
[18]
  inhibition: 72%

From ChEMBL document CHEMBL4400543, “Identification and Characterization of AES-135, a Hydroxamic Acid-Based HDAC Inhibitor That Prolongs Survival in an Orthotopic Mouse Model of Pancreatic Cancer” (J Med Chem, 2019)
